Experimental data published in ChEMBL document CHEMBL4680176, “Identification of DOT1L inhibitors by structure-based virtual screening adapted from a nucleoside-focused library” (Eur J Med Chem, 2020).
Activity calls are given as the source filed them. The calls are words filed in the database; no cut-off is given here.

System: Bone marrow cell
Experiment: Induction of cell differentiation in mouse bone marrow cells transformed with MLL-AF9 assessed as change in morphology at 3 uM incubated for 6 days by Wright-Giemsa staining based inverted microscopy
Type: functional
Conditions: time 6.0 day
How it was run: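 Cells taken on day 6 of the proliferation culture (MLL-AF9 murine line, IMDM + 15% FBS + IL-3, re-dosed at each split, 0.3% DMSO). Cytospun onto slides, Wright-Giemsa stained, and imaged under bright field on an inverted microscope to assess morphology.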

Which Activity does the source give for `CC(C)N(CCCNC(=O)Nc1ccc(C(C)(C)C)cc1)C[C@H]1O[C@@H](n2ccc3c(N)ncnc32)[C@H](O)[C@@H]1O` here?
The Activity was “Active”.
